Experimental data reported in ChEMBL document CHEMBL1121664, “(Acylaryloxy)acetic acid diuretics. 4. Indeno[5,4-b]furan-2-carboxylic acids” (1981).

How the values were obtained:
Pan troglodytes [1] = assay: Compound was tested for the oral natriuretic activity in chimpanzee at the dose 5 mg/kg expressed as excretion rate in microequiv of Na+/min; assay type: functional
Procedure, shortened: (§1)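 GFR measured by iv pyrogen-free inulin. Inulin and urate clearances and Na+, K+, Cl- excretion rates measured by Auto Analyzer. Control values averaged over three 20-min periods. Compound given orally as aqueous solution via nasal catheter. Response is the mean of eight 15–20 min periods minus control, from single experiments.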

Rattus norvegicus [2] = assay: Compound was tested for the oral natriuretic activity in female rats at the dose 27 mg/kg; mequiv of Na+ x 100 / cage; assay type: functional
Procedure, shortened: (§2)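 Female Charles River rats (150–170 g) were kept overnight on a sugar diet with water ad libitum. Compound was dosed po in a final vehicle of 4% DMF in water with Tween 80, alongside concurrent vehicle placebo. Rats were housed three per metabolism cage and urine was collected over 0–5 h. Na+ is reported as mequiv ×100 per cage, as the geometric mean of three cages per dose.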

Rattus norvegicus [3] = assay: Compound was tested for the oral natriuretic activity in female rats at the dose 3 mg/kg; mequiv of Na+ x 100 / cage; assay type: functional; procedure, shortened: as §2
Rattus norvegicus [4] = assay: Compound was tested for the oral natriuretic activity in female rats at the dose 9 mg/kg; mequiv of Na+ x 100 / cage; assay type: functional; procedure, shortened: as §2
Rattus norvegicus [5] = assay: Compound was tested for the oral natriuretic activity in female rats at the dose 81 mg/kg; mequiv of Na+ x 100 / cage; assay type: functional; procedure, shortened: as §2
[6] = Compound was tested for the ratio of clearance of urate to clearance of inulin levels at 5 mg/kg in Chimpanzee; assay type: functional; procedure, shortened: as §1
Pan troglodytes [7] = assay: Compound was tested for the oral diuretic activity in chimpanzee at the dose 5 mg/kg expressed as excretion rate in microequiv of K+/min; assay type: functional, Urine; procedure, shortened: as §1
Pan troglodytes [8] = assay: Compound was tested for the oral diuretic activity in chimpanzee at the dose 5 mg/kg expressed as excretion rate in microequiv of Cl-/min; assay type: functional, Urine; procedure, shortened: as §1
Pan troglodytes [9] = assay: Compound was tested for the oral natriuretic activity in chimpanzee at 5 mg/kg by observing the excretion rates of sodium; µequiv of Na+/min
Pan troglodytes [10] = assay: Compound was tested for the oral natriuretic activity in chimpanzee at the dose 0.1 mg/kg expressed as excretion rate in microequiv of Na+/min; assay type: functional; procedure, shortened: as §1
Pan troglodytes [11] = assay: Compound was tested for the oral diuretic activity in chimpanzee at the dose 0.1 mg/kg expressed as excretion rate in microequiv of K+/min; assay type: functional, Urine; procedure, shortened: as §1
Pan troglodytes [12] = assay: Compound was tested for the oral diuretic activity in chimpanzee at the dose 0.1 mg/kg expressed as excretion rate in microequiv of Cl-/min; assay type: functional, Urine; procedure, shortened: as §1

SMILES	Excretion rate (Pan troglodytes [1])	Excretion rate (Rattus norvegicus [2])	Excretion rate (Rattus norvegicus [3])	Excretion rate (Rattus norvegicus [4])	Excretion rate (Rattus norvegicus [5])	Ratio [6]	Excretion rate (Pan troglodytes [7])	Excretion rate (Pan troglodytes [8])	further results
CCCC1Cc2c(c(C)c(C)c3oc(C(=O)O)cc23)C1=O (centres undefined)	0	32	15	16	28	0.01			
O=C(O)COc1cc2c(c(Cl)c1Cl)C(=O)C1(CCCC1)C2	321					0.14	42	399	
CC1(C2CCCC2)Cc2cc(OCC(=O)O)c(Cl)c(Cl)c2C1=O (centres undefined)	425					0.2	64	367	
NS(=O)(=O)c1cc(C(=O)O)c(NCc2ccco2)cc1Cl [FUROSEMIDE]		125		7	244	-0.02			Excretion rate (Pan troglodytes [9]): 1040 µequiv/min
CC1(C2CCCC2)Cc2c3c(c(Cl)c(Cl)c2C1=O)O[C@@H](C(=O)O)C3 (some centres undefined)	437	279	127	223	340	-0.04	63	614	
NS(=O)(=O)c1cc2c(cc1Cl)NCNS2(=O)=O [HYDROCHLOROTHIAZIDE]	144			112			73	198	
O=C(O)[C@H]1Cc2c3c(c(Cl)c(Cl)c2O1)C(=O)C1(CCCC1)C3 (stereo in doubt; 4d)		349			432		274	1990	Excretion rate (Pan troglodytes [1]; 5 mg/kg): 1500; Excretion rate (Rattus norvegicus [3]; 3 mg/kg): 224; Excretion rate (Rattus norvegicus [4]; 9 mg/kg): 323; Ratio ([6]; 5 mg/kg): 0
CCC1C(=O)c2c(Cl)c(Cl)c3c(c2C1c1ccccc1)CC(C(=O)O)O3 (centres undefined)	820	82	94	109	87	0.16			
CC1(c2ccccc2)Cc2c3c(c(Cl)c(Cl)c2C1=O)O[C@H](C(=O)O)C3 (some centres undefined)		281	189	267	388	0.09			Excretion rate (Pan troglodytes [10]): 1305; Excretion rate (Pan troglodytes [11]): 88; Excretion rate (Pan troglodytes [12]): 1532
CC1(c2ccccc2)Cc2cc(OCC(=O)O)c(Cl)c(Cl)c2C1=O (centres undefined) [INDACRINONE]	409	129	86	97	189	0.38	108	539	
CCCC1Cc2c3c(c(C)c(C)c2C1=O)OC(C(=O)O)C3 (centres undefined)	252					0.01			
CCCN(CCC)S(=O)(=O)c1ccc(C(=O)O)cc1 [PROBENECID]						0.05			
